These results are taken from ChEMBL document CHEMBL3745626, “Synthesis of β-boswellic acid derivatives as cytotoxic and apoptotic agents” (Bioorg Med Chem Lett, 2016).

Experiment [1] deals with A549. In words: Anticancer activity against human A549 cells assessed as growth inhibition at 100 uM after 24 hrs by sulforhodamine B assay. In kind it is functional. To be noted: A549, 24 h.
Experiment [2] concerns A549. Put plainly: Anticancer activity against human A549 cells assessed as growth inhibition after 24 hrs by sulforhodamine B assay. The experiment is classed as functional, cell-based. To be noted: A549, 24 h. In outline:
(§1)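 SRB assay on human cancer cell lines over a range of concentrations; inhibitory values calculated from concentration–response data, mean ± SD of three experiments.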
(In general: Sulforhodamine B stains cellular protein and so reports cell mass.)

Experiment [3] is described as follows: Cytotoxicity against human FR2 cells assessed as growth inhibition after 24 hrs by sulforhodamine B assay. The experiment is classed as cell-based. The following applies: FR2, 24 h.
Experiment [4] in a line: Anticancer activity against human HT1080 cells assessed as growth inhibition at 100 uM after 24 hrs by sulforhodamine B assay. The experiment is classed as functional. To be noted: HT-1080, 24 h.
Experiment [5] can be described thus: Anticancer activity against human PC3 cells assessed as growth inhibition at 100 uM after 24 hrs by sulforhodamine B assay. The experiment is classed as functional. To be noted: PC-3, 24 h.
The test system of a further experiment is T47D. In words: Anticancer activity against human T47D cells assessed as growth inhibition after 24 hrs by sulforhodamine B assay. The experiment is classed as functional, cell-based. The essentials: as §1
Experiment [6] is described as follows: Anticancer activity against human HCT116 cells assessed as growth inhibition after 24 hrs by sulforhodamine B assay. The following applies: HCT-116, 24 h. The experiment is classed as functional, cell-based. In outline:
as §1

Experiment [7] in a line: Anticancer activity against human PC3 cells assessed as growth inhibition after 24 hrs by sulforhodamine B assay. In kind it is functional, cell-based. The following applies: PC-3, 24 h. The essentials:
as §1

Experiment [8] is described as follows: Anticancer activity against human HCT116 cells assessed as growth inhibition at 100 uM after 24 hrs by sulforhodamine B assay. The experiment is classed as functional. To be noted: HCT-116, 24 h.
Experiment [9] has as its system HCT-116. In words: Induction of ROS generation in human HCT116 cells after 48 hrs by 2',7'-dichlorofluorescien diacetate staining based fluorescence microscopy. The experiment is classed as functional, cell-based. In outline:
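HCT-116 cells exposed 48 h at 1 and 2.5 μM, loaded with DCFDA; DCF fluorescence measured by imaging and spectrofluorometry; H2O2 positive control.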

Experiment [10] has as its system HCT-116. In words: Induction of apoptosis in human HCT116 cells assessed as increase in apoptotic body formation after 48 hrs by DAPI staining based fluorescence microscopy. In kind it is functional, cell-based. In outline: (§2)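 HCT-116 cells exposed to 1, 2.5 and 5 μM for 48 h, nuclei stained with DAPI and examined by fluorescence microscopy for chromatin condensation and apoptotic bodies; untreated and paclitaxel controls.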

The test system of experiment [11] is HCT-116. In words: Induction of apoptosis in human HCT116 cells assessed as PARP cleavage at 1 to 5 uM after 48 hrs by Western blot analysis. The experiment is classed as functional, cell-based. The essentials:
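HCT-116 cells incubated 48 h at 1, 2.5 and 5 μM; intact and cleaved PARP-1 detected by western blot, β-actin loading control; paclitaxel positive control.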

Experiment [12] concerns HCT-116. In words: Anticancer activity against human HCT116 cells assessed as inhibition of colony formation at 1 to 5 uM after 48 hrs by clonogenic assay. In kind it is functional, cell-based. The essentials: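 HCT-116 cells treated at 1, 2.5 and 5 μM, then reseeded at suitable dilution (500 cells for untreated control) in six-well plates to form colonies over 1-3 weeks; survival fraction expressed relative to untreated control; paclitaxel positive control.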

For experiment [13], the system named is HCT-116. Put plainly: Induction of apoptosis in human HCT116 cells assessed as chromatin condensation after 48 hrs by DAPI staining based fluorescence microscopy. The experiment is classed as functional, cell-based. The essentials:
as §2

Experiment [14] has as its system HCT-116. In words: Induction of apoptosis in human HCT116 cells assessed as loss of mitochondrial membrane potential after 48 hrs by rhodamine 123 staining based confocal microscopy. In kind it is functional, cell-based. In outline:
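Rhodamine-123 staining of HCT-116 cells treated at 1, 2.5 and 5 μM; mitochondrial fluorescence intensity read by laser scanning confocal microscopy; paclitaxel (50 nM) positive control; mean ± SD.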

Experiment [15] concerns HCT-116. Put plainly: Induction of apoptosis in human HCT116 cells assessed as PARP cleavage at 50 nM after 48 hrs by Western blot analysis. The experiment is classed as functional, cell-based. A general note: Immunoblotting shows a protein as a band on a membrane.

Molecules are shown by their SMILES. Calls of active or inactive are those of the source. The calls are words filed in the database; no cut-off is given here.

In the case of `COC(=O)[C@@]1(C)C(=O)/C(=C/c2ccc(Cl)cc2Cl)C[C@]2(C)[C@H]3CC=C4[C@@H]5[C@@H](C)[C@H](C)CC[C@]5(C)CC[C@@]4(C)[C@]3(C)CC[C@@H]12`, the inhibition – broadly, the percentage by which the read-out fell short of the control – at 100 µM with A549 [1] turned out to be 97%; in experiment [4] it was 100%; in [5], 79%; in experiment [8], 49%. Further, the IC50 (in general, the concentration at which inhibition is half-maximal) in the experiment on A549 [2] was 56.1 µM; in experiment [3], more than 100 µM; in the experiment with T47D, more than 100 µM; in experiment [6], more than 100 µM; in experiment [7], 69.5 µM.
Regarding `COC(=O)[C@@]1(C)C(=O)/C(=C/c2ccncc2)C[C@]2(C)[C@H]3CC=C4[C@@H]5[C@@H](C)[C@H](C)CC[C@]5(C)CC[C@@]4(C)[C@]3(C)CC[C@@H]12`, the Activity entry in the experiment on HCT-116 [9], with HCT-116 [10], with HCT-116 [13] and in the experiment with HCT-116 [14] was “Dose-dependent effect” each time. The inhibition at 100 µM with A549 [1] was determined as 99%; in [4], 95%; in experiment [5] it was 100%; in experiment [8] it was 100%. Besides, the IC50 in the experiment on A549 [2] came out at 2.13 µM; in experiment [3] it was 21.4 µM; in the experiment with T47D, 1.26 µM; in [6], 1.84 µM; in experiment [7] it was 1.96 µM. Further, in the experiment with HCT-116 [11], the outcome was Active. Also, the inhibition result in the experiment on HCT-116 [12] is “Dose-dependent effect”.
On to `CC(=O)O[C@H]1C(=O)[C@@]2(C)[C@H]([C@H](OC(=O)c3ccccc3)[C@]3(O)C[C@H](OC(=O)[C@H](O)[C@@H](NC(=O)c4ccccc4)c4ccccc4)C(C)=C1C3(C)C)[C@]1(OC(C)=O)CO[C@@H]1C[C@@H]2O`, for which the result in the experiment on HCT-116 [10] and in the experiment with HCT-116 [15] was Active.
Regarding `COC(=O)[C@@]1(C)C(=O)/C(=C/c2ccccn2)C[C@]2(C)[C@H]3CC=C4[C@@H]5[C@@H](C)[C@H](C)CC[C@]5(C)CC[C@@]4(C)[C@]3(C)CC[C@@H]12`, the inhibition at 100 µM amounted to 100% in the experiment on A549 [1], 95% in experiment [4], 100% in experiment [5] and 100% in experiment [8]. The IC50 in the experiment on A549 [2] was 26.1 µM; in experiment [3], 59 µM; with T47D it was 15.6 µM; in experiment [6], 7.2 µM; in [7], 24.4 µM.
